Laboratory results published in ChEMBL document CHEMBL1132720 (J Med Chem, 1999).
The source made the active and inactive calls. The calls are words filed in the database; no cut-off is given here.

What was measured:
Type in all cases: functional, cell membranes
[1] = target: P2Y purinoceptor 1 (Meleagris gallopavo) (UniProt P49652); assay: Antagonist activity for inhibition of PLC elicited by 10 nM 2-MeSADP at P2Y purinoceptor 1 in the turkey erythrocyte membranes; No effect
In short: (§1)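 [3H]inositol-labeled turkey erythrocyte ghosts in pH 7.0 Hepes medium with 1 μM GTPγS were incubated 5 min at 30 °C with test nucleotide plus 10 nM 2-MeSADP. Total [3H]inositol phosphates were separated by anion-exchange. […] Maximal inhibition is 100 minus residual stimulation at the highest concentration; n = 3 unless stated. "No effect" means none at 100 μM.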

[2] = target: P2Y purinoceptor 1 (Meleagris gallopavo) (UniProt P49652); assay: In vitro agonist activity at P2Y1 receptor in turkey erythrocyte membranes; No effect at 100 uM.
[3] = target: P2Y purinoceptor 1 (Meleagris gallopavo) (UniProt P49652); assay: Agonist activity for stimulation of PLC at P2Y purinoceptor 1 in the turkey erythrocyte membranes.
[4] = target: P2Y purinoceptor 1 (Meleagris gallopavo) (UniProt P49652); assay: Antagonist activity for inhibition of PLC elicited by 10 nM 2-MeSADP at P2Y purinoceptor 1 in turkey erythrocyte membranes; in short: as §1
[5] = target: T1, P2Y purinoceptor 1 (Meleagris gallopavo, UniProt P49652); assay: In vitro antagonist activity at P2Y1 receptor in turkey erythrocyte membranes.
T1 sequence (P49652 whole entry): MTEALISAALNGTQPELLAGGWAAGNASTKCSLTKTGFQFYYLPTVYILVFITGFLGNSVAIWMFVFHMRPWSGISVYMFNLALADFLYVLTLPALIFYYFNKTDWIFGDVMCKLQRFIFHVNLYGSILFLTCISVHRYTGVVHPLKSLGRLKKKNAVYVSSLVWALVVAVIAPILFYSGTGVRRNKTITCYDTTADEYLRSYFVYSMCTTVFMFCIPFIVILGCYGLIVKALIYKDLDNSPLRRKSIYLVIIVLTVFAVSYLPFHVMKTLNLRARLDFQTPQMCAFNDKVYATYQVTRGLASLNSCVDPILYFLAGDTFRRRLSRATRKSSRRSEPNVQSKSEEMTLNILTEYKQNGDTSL
In short: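 [3H]inositol-labeled turkey erythrocyte ghosts in pH 7.0 Hepes medium with 1 μM GTPγS were incubated 5 min at 30 °C with test nucleotide plus 10 nM 2-MeSADP. Total [3H]inositol phosphates were separated by anion-exchange. Maximal inhibition is 100 minus residual stimulation at the highest concentration; n = 3 unless stated. "No effect" means none at 100 μM.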

[6] = target: T1, P2Y purinoceptor 1; assay: Concentration at which 50% of the maximal effect (stimulation of PLC at P2Y1 receptor in the turkey erythrocyte membranes) is reached
[7] = target: P2Y purinoceptor 1 (Meleagris gallopavo) (UniProt P49652); assay: Antagonist activity for inhibition of PLC elicited by 10 nM 2-MeSADP at P2Y purinoceptor 1 in the turkey erythrocyte membranes; No effect, low potency; in short: as §1
[8] = target: T1, P2Y purinoceptor 1; assay: Concentration at which 50% of the maximal effect (stimulation of PLC at P2Y1 receptor in the turkey erythrocyte membranes) is reached; Low potency agonist

Sequence of P2Y purinoceptor 1 (Meleagris gallopavo) (P49652 whole entry): as above

Row | SMILES | inhibition [1] | Increase [2] | Increase [3] | inhibition [4] | IC50 [5] | EC50 [6] | inhibition [7] | EC50 [8]
1 | O=c1[nH]c(=O)n([C@H]2C[C@H](OP(=O)(O)O)[C@@H](COP(=O)(O)O)O2)cc1F | inactive | inactive | – | – | – | – | – | –
2 | CCCSc1nc(NC)c2ncn([C@H]3C[C@H](OP(=O)(O)O)[C@@H](COP(=O)(O)O)O3)c2n1 | – | – | 7% | 94% | 449 nM | – | – | –
3 | CNc1nc(I)nc2c1ncn2[C@H]1C[C@H](OP(=O)(O)O)[C@@H](COP(=O)(O)O)O1 | – | – | 13% | 87% | 891 nM | 4440 nM | – | –
4 | CNc1ncnc2c1ncn2[C@H]1C[C@@H]2OP(=O)(O)OP(=O)(O)OC[C@H]2O1 | – | inactive | – | – | – | – | inactive | –
5 | CONc1ncnc2c1ncn2[C@H]1C[C@H](OP(=O)(O)O)[C@@H](COP(=O)(O)O)O1 | – | inactive | – | – | > 100000 nM | – | inactive | –
6 | CSc1nc2c(N)ncnc2n1[C@H]1C[C@H](OP(=O)(O)O)[C@@H](COP(=O)(O)O)O1 | – | inactive | – | – | – | – | inactive | –
7 | CCCSc1nc(N)c2ncn([C@H]3C[C@H](OP(=O)(O)O)[C@@H](COP(=O)(O)O)O3)c2n1 | – | – | 53% | 46% | – | 1710 nM | – | –
8 | COc1nc2c(N)ncnc2n1[C@H]1C[C@H](OP(=O)(O)O)[C@@H](COP(=O)(O)O)O1 | inactive | inactive | – | – | – | – | – | –
9 | [N-]=[N+]=N[C@H]1[C@@H](OP(=O)(O)O)[C@H](n2cnc3c(N)ncnc32)O[C@@H]1COP(=O)(O)OP(=O)(O)OP(=O)(O)O | – | – | 49% | – | – | – | inactive | Partial agonist
10 | CSc1nc(N)c2ncn([C@H]3C[C@H](OP(=O)(O)O)[C@@H](COP(=O)(O)O)O3)c2n1 | – | – | 22% | 78% | 1890 nM | – | – | –
11 | Nc1ncnc2c1ncn2[C@H]1C[C@H](OP(=O)(O)O)[C@@H](COCP(=O)(O)O)O1 | – | – | 22% | 78% | 19600 nM | 27700 nM | – | –
12 | CNc1nc2c(N)ncnc2n1[C@H]1C[C@H](OP(=O)(O)O)[C@@H](COP(=O)(O)O)O1 | – | inactive | – | – | – | – | inactive | –
13 | CNc1nc(N)nc2c1ncn2[C@@H]1C[C@H](COP(=O)(O)O)[C@@H](OP(=O)(O)O)C1 | – | – | 26% | 74% | 5420 nM | 6490 nM | – | –
14 | Nc1nc2c(ncn2[C@H]2C[C@H](OP(=O)(O)O)[C@@H](COP(=O)(O)O)O2)c(=O)[nH]1 | – | inactive | – | 93% | 14900 nM | – | – | –
15 | Cc1nc2c(N)ncnc2n1[C@H]1C[C@H](OP(=O)(O)O)[C@@H](COP(=O)(O)O)O1 | – | inactive | – | 53% | 75100 nM | – | – | –
16 | Nc1ncnc2c1ncn2[C@H]1C[C@H](O)[C@@H](COP(=O)(O)O)[S+]1[O-] (stereo partly specified) | inactive | inactive | – | – | – | – | – | –
17 | CNc1ncnc2c1ncn2[C@H]1C[C@@H]2OP(=O)(O)OP(=O)(O)OP(=O)(O)OP(=O)(O)OC[C@H]2O1 | – | – | 14% | 87% | 158 nM | 20 nM | – | –
18 | Nc1ncnc2c1ncn2[C@@H]1CO[C@H](COP(=O)(O)O)[C@@H](OP(=O)(O)O)C1 | inactive | – | 100% | – | – | 2990 nM | – | –
19 | C=CCSc1nc(NC)c2ncn([C@H]3C[C@H](OP(=O)(O)O)[C@@H](COP(=O)(O)O)O3)c2n1 | – | inactive | – | 97% | 475 nM | – | – | –

Row | SMILES | inhibition [1] | Increase [2] | Increase [3] | inhibition [4] | IC50 [5] | EC50 [6] | inhibition [7] | EC50 [8]
20 | COP(=O)(O)OC[C@H]1O[C@@H](n2cnc3c(N)ncnc32)C[C@@H]1OP(=O)(O)OC | inactive | inactive | – | – | – | – | – | –
21 | CCSc1nc(NC)c2ncn([C@H]3C[C@H](OP(=O)(O)O)[C@@H](COP(=O)(O)O)O3)c2n1 | – | inactive | – | 94% | 980 nM | – | – | –
22 | [N-]=[N+]=N[C@H]1[C@@H](OP(=O)(O)O)[C@H](n2cnc3c(N)ncnc32)O[C@@H]1COP(=O)(O)O | inactive | – | 46% | – | – | – | – | Partial agonist
23 | C=Cc1nc2c(N)ncnc2n1[C@H]1C[C@H](OP(=O)(O)O)[C@@H](COP(=O)(O)O)O1 | – | inactive | – | 59% | 30700 nM | – | – | –
24 | O=c1ccn([C@H]2C[C@H](OP(=O)(O)O)[C@@H](COP(=O)(O)O)O2)c(=O)[nH]1 | inactive | inactive | – | – | – | – | – | –
25 | Nc1ccn([C@H]2C[C@H](OP(=O)(O)O)[C@@H](COP(=O)(O)O)O2)c(=O)n1 | inactive | inactive | – | – | – | – | – | –
26 | Nc1ncnc2c1ncn2[C@@H]1C[C@H](COP(=O)(O)O)[C@@H](OP(=O)(O)O)C1 | – | – | 27% | 73% | 2530 nM | 7210 nM | – | –
27 | CCCCCCSc1nc(NC)c2ncn([C@H]3C[C@H](OP(=O)(O)O)[C@@H](COP(=O)(O)O)O3)c2n1 | – | inactive | – | 100% | 3370 nM | – | – | –
28 | CNc1nc(SC)nc2c1ncn2[C@H]1C[C@H](OP(=O)(O)O)[C@@H](COP(=O)(O)O)O1 | – | – | 6% | 94% | 362 nM | – | – | –
29 | Nc1ncnc2c1ncn2[C@H]1C[C@H](OP(=O)(O)O)[C@@H](COP(=O)(O)O)O1 | – | – | 12% | 87% | – | – | – | –
30 | Cc1cn([C@H]2C[C@H](OP(=O)(O)O)[C@@H](COP(=O)(O)O)O2)c(=O)[nH]c1=O | inactive | inactive | – | – | – | – | – | –
31 | CNc1ccnc2c1ncn2[C@H]1C[C@H](OP(=O)(O)O)[C@@H](COP(=O)(O)O)O1 | – | inactive | – | 96% | 904 nM | – | – | –
32 | Nc1nc(Cl)nc2c1ncn2[C@H]1C[C@H](OP(=O)(O)O)[C@@H](COP(=O)(O)O)O1 | – | – | 19% | 80% | – | – | – | –
33 | CCSc1nc(N)c2ncn([C@H]3C[C@H](OP(=O)(O)O)[C@@H](COP(=O)(O)O)O3)c2n1 | – | – | 16% | 84% | 4590 nM | 1980 nM | – | –
34 | Nc1ncnc2c1ncn2[C@@H]1O[C@H](COP(=O)(O)O)[C@@H](OP(=O)(O)O)[C@H]1O | – | – | 44% | 56% | 14900 nM | 2340 nM | – | –
35 | CNc1nc(Cl)nc2c1ncn2[C@H]1C[C@H](OP(=O)(O)O)[C@@H](COP(=O)(O)O)O1 | – | inactive | – | 95% | 206 nM | – | – | –
36 | Nc1ncnc2c1ncn2[C@H]1C[C@H](OP(=O)(O)O)[C@@H](COP(=O)(O)O)S1 | – | – | 56% | 38% | – | 12200 nM | – | –
37 | CNc1nc(N)nc2c1ncn2[C@H]1C[C@H](OP(=O)(O)O)[C@@H](COP(=O)(O)O)O1 | – | – | 4% | 96% | 1850 nM | – | – | –
